Source: ChEMBL document CHEMBL1124785, “Synthesis, metabolism, and pharmacological activity of 3 alpha-hydroxy steroids which potentiate GABA-receptor-mediated chloride ion uptake in rat cerebral cortical synaptoneurosomes” (1990)

Experiments:
Rattus norvegicus [1] = species on record: Rattus norvegicus; assay: Effect on the potentiation of muscimol-stimulated 36Cl- uptake in rat brain synaptoneurosomes; format: functional
Summary of the method: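 Cerebral cortex synaptoneurosomes from adult male Sprague-Dawley rats (180-200 g), homogenized in Tris-Hepes buffer pH 7.4 with salts and glucose, filtered and washed. Tubes held 1 mg protein. Steroid plus 3 μM muscimol preincubated 10 min at 30 °C, then 0.5 µCi 36Cl- added. Uptake stopped after 5 s with ice-cold picrotoxin buffer and filtered. Counted by scintillation, in quadruplicate; increase measured over muscimol alone.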

Rattus norvegicus [2] = assay: The recovery of radioactivity 20 min after administration of [3H]- labeled steroids to rat plasma; format: functional, organism-based
Summary of the method: (§1)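 Adult male Sprague-Dawley rats (240-260 g), four per group, were given 100 μCi tritiated steroid by tail vein in ethanol-saline. Blood and brain were collected 20 min later and aliquots counted for radioactivity (dpm/mL plasma, dpm/g brain). The brain/plasma ratio was also taken; means ± SE.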

Rattus norvegicus [3] = assay: The recovery of radioactivity 20 min after administration of [3H]- labeled steroids to rat brain; format: functional, organism-based; summary of the method: as §1
Rattus norvegicus [4] = species on record: Rattus norvegicus; assay: Percent of total tritium in extracts of rat brain; format: functional
Summary of the method: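 Groups of four adult male Sprague-Dawley rats (240-260 g) received 100 μCi 3H-steroid in ethanol-saline by tail vein and were killed after 20 min. Brain was homogenized in chloroform/methanol (2:1) and the extract separated by HPLC (75% aqueous methanol) alongside unlabeled internal standards read at 280 nm. Fraction radioactivity was expressed as % of total brain tritium; means ± SE.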

Row | Structure (SMILES) | Potentiation (Rattus norvegicus [1]) [nM/mg] | also measured
1 | CC(=O)OCC(=O)[C@H]1CC[C@H]2[C@@H]3CC[C@@H]4C[C@H](O)CC[C@]4(C)[C@H]3CC[C@]12C | 10.3 | –
2 | C[C@]12CC=C3C(CC[C@H]4C[C@H](O)CC[C@]34C)C1CC[C@@H]2C(=O)CO (some centres undefined) | 1.4 | –
3 | CC(=O)OCC(=O)[C@H]1CC[C@H]2[C@@H]3CC[C@H]4C[C@H](O)CC[C@]4(C)[C@H]3CC[C@]12C | 12.2 | –
4 | CC1([C@H]2CC[C@H]3[C@@H]4CC[C@H]5C[C@H](O)CC[C@]5(C)[C@H]4CC[C@]23C)OCCO1 | 0.16 | –
5 | CC(=O)C1CC[C@H]2[C@@H]3CC[C@H]4C/C(=N\O)CCC4(C)[C@H]3CCC12C (some centres undefined) | -3.26 | –
6 | C[C@]12CC[C@@H](O)C[C@@H]1CC[C@@H]1[C@@H]2CC[C@]2(C)[C@@H](C(=O)CO)CC[C@@H]12 | 13.1 | Recovery (Rattus norvegicus [2]): 316000 dpm ml-1; Recovery (Rattus norvegicus [3]): 212000 dpm ml-1; Total tritium (Rattus norvegicus [4]): 48.1%
7 | C[C@]12CC[C@@H](O)C[C@@H]1CC[C@@H]1[C@@H]2CC[C@]2(C)C(=O)CC[C@@H]12 [ANDROSTERONE] | 7 | –
8 | CC1([C@H]2CC[C@H]3[C@@H]4CC[C@@H]5C[C@H](O)CC[C@]5(C)[C@H]4CC[C@]23C)OCCO1 | -0.96 | –
9 | CC(=O)[C@H]1CCC2C3CCC4=C[C@@H](O)CC[C@]4(C)C3CC[C@@]21C (some centres undefined) | 1.43 | –
10 | C[C@]12CCC(=O)C[C@@H]1CC[C@@H]1[C@@H]2CC[C@]2(C)C(C(=O)CO)CC[C@@H]12 (some centres undefined) | -1.95 | Total tritium (Rattus norvegicus [4]): 46.1%
11 | CC(=O)O[C@@H]1CC[C@@]2(C)[C@@H](CC[C@@H]3[C@@H]2CC[C@]2(C)[C@@H](C(=O)CO)CC[C@@H]32)C1 | 0.48 | –
12 | CC(=O)O[C@@H]1CC[C@@]2(C)[C@@H](CC[C@@H]3[C@@H]2CC[C@]2(C)[C@@H](C(C)=O)CC[C@@H]32)C1 | 2.57 | –
13 | CC(=O)[C@H]1CC[C@H]2[C@@H]3CCC4=CC(=O)CC[C@]4(C)[C@H]3CC[C@]12C [PROGESTERONE] | -1.8 | –
14 | CC(=O)[C@@H]1CC[C@H]2[C@@H]3CC[C@H]4C[C@H](O)CC[C@]4(C)[C@H]3CC[C@]12C | 1.12 | –
15 | CC(=O)[C@H]1CC[C@H]2[C@@H]3CCC4=C[C@H](O)CC[C@]4(C)[C@H]3CC[C@]12C | 10.4 | –
16 | C[C@]12CC[C@@H](O)C[C@@H]1CC[C@@H]1[C@@H]2CC[C@]2(C)[C@@H](C(=O)COS(C)(=O)=O)CC[C@@H]12 | 7.9 | –

Row | Structure (SMILES) | Potentiation (Rattus norvegicus [1]) [nM/mg] | also measured
17 | COC(=O)[C@H]1CC[C@H]2[C@@H]3CC[C@H]4C[C@H](O)CC[C@]4(C)[C@H]3CC[C@]12C | 3.6 | –
18 | CC(=O)[C@H]1CC[C@H]2[C@@H]3CC[C@@H]4C[C@H](O)CC[C@]4(C)[C@H]3C[C@H](O)[C@]12C | -2.58 | –
19 | CC(=O)[C@H]1CCC2C3CC[C@H]4C[C@H](O)CC[C@]4(C)C3=CC[C@@]21C (some centres undefined) | 1.23 | –
20 | CC(=O)[C@H]1CC[C@H]2[C@@H]3CC[C@@H]4C[C@H](O)CC[C@]4(C)[C@H]3[C@H](O)C[C@]12C | 0.98 | –
21 | C[C@]12CC[C@@H](O)C[C@@H]1CC[C@@H]1[C@@H]2CC[C@]2(C)[C@H](C#N)CC[C@@H]12 | -2.1 | –
22 | C[C@]12CC[C@@H](O)C[C@H]1CC[C@@H]1[C@@H]2CC[C@]2(C)C(=O)CC[C@@H]12 [ETIOCHOLANOLONE] | 4.9 | –
23 | CC(=O)C1CC[C@H]2[C@@H]3CC[C@H]4CC(=O)CC[C@]4(C)[C@H]3CC[C@]12C (some centres undefined) | 2.63 | Total tritium (Rattus norvegicus [4]): 40.6%
24 | CC(=O)[C@H]1CC[C@H]2[C@@H]3CC[C@H]4C[C@H](O)CC[C@]4(C)[C@H]3[C@H](O)C[C@]12C | 0.7 | –
25 | CC(=O)OCC(=O)[C@H]1CC[C@H]2[C@@H]3CC[C@H]4C[C@H](OC(C)=O)CC[C@]4(C)[C@H]3CC[C@]12C | 1.37 | –
26 | C[C@H](O)[C@H]1CC[C@H]2[C@@H]3CC[C@H]4C[C@H](O)CC[C@]4(C)[C@H]3CC[C@]12C | 1.97 | –
27 | C[C@]12CC[C@@H](O)C[C@@H]1CC[C@@H]1[C@@H]2CC[C@]2(C)[C@@H](C#N)CC[C@@H]12 | 13 | –
28 | CC(=O)OCC(=O)[C@H]1CCC2C3CC[C@H]4C[C@H](O)CC[C@]4(C)C3=CC[C@@]21C (some centres undefined) | 0.34 | –
29 | C[C@]12CC[C@@H](O)C[C@H]1CC[C@@H]1[C@@H]2CC[C@]2(C)[C@@H](C(=O)CO)CC[C@@H]12 | 7.7 | –
30 | CC(=O)[C@H]1CC[C@H]2[C@@H]3CC[C@H]4C[C@H](O)CC[C@]4(C)[C@H]3CC[C@]12C [BREXANOLONE] | 10.9 | Recovery (Rattus norvegicus [2]): 176000 dpm ml-1; Recovery (Rattus norvegicus [3]): 342000 dpm ml-1; Total tritium (Rattus norvegicus [4]): 50.4%
31 | C[C@]12CC[C@@H](O)C[C@@H]1CC[C@@H]1[C@@H]2CC[C@]2(C)/C(=N\O)CC[C@@H]12 | -1.91 | –
